Hits are enriched below; roughly 3.7% of the tested compounds scored in any of these assays.
hERG protect: hERG rescue from dofetilide block, primary screen, cell-based, CHO-hERG, FluxOR thallium flux, dofetilide IC70. Voltage-gated inwardly rectifying potassium channel KCNH2 (Homo sapiens), Q12809. dofetilide IC70 present. activation (rescue from dofetilide block), less the hit threshold, % at 10 µM. actives 0.51% (n = 310,000);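 active means activation above the mean of controls blocked by dofetilide plus 5 SD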;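 further: thallium influx through hERG after potassium depolarization seen as dye fluorescence rise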
Kir21 inh: inhibitors of mouse Kir2.1 inward-rectifier potassium channel; Inward rectifier potassium channel 2 (Mus musculus), P35561; HEK293-Kir2.1, FluxOR thallium flux fluorescence; hits give low values; B-score at 10 µM; actives 0.85% (n = 310,000); AID 1672, 2009;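 active means fluorescence ratio B-score at or below minus 3 SD of library scores, with starting-brightness B-score within 2 SD, cut at about -4.2 in these data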;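 further: channel flux triggered by added potassium and thallium sulfate stimulus; B-score of peak minus minimum fluorescence over baseline after thallium stimulus; more negative B-score means stronger Kir2.1 block with less thallium influx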
KCNK3 block: human KCNK3 channel inhibitors, primary screen, CHO cells, FluxOR thallium flux, B-score. Potassium channel subfamily K member 3 (Homo sapiens), O14649. FluxOR fluorescence; hits give low values. B-score at 10 µM. actives 0.84% (n = 340,000);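 active means B-score under library mean minus 4 SD, starting fluorescence ratio at most library mean plus 5 SD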;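 further: more negative B-score means stronger inhibition of thallium flux through KCNK3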
Target sequence (O14649 whole entry, looked up): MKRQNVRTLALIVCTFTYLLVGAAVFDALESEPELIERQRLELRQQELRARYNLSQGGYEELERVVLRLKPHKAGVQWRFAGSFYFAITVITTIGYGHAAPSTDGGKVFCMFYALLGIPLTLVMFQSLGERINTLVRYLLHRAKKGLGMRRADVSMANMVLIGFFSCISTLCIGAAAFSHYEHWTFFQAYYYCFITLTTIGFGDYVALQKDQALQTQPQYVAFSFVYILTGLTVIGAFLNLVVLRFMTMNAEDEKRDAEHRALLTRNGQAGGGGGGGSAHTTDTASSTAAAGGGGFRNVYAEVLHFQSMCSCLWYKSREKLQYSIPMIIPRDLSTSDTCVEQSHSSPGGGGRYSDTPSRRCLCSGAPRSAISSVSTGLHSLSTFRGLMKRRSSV
KCNQ1 act: potentiators or activators of KCNQ1 channel, primary screen, cell-based, thallium flux, high-throughput. Potassium voltage-gated channel subfamily KQT member 1 (Homo sapiens), P51787. CHO-K1 KCNQ1, thallium flux FluxOR fluorescence; hits give high values. B-score at 10 µM. actives 0.35% (n = 310,000). AID 2648, 2010;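 active means fluorescence ratio B-score, a plate-corrected score, at least three library SD, with initial intensity B-score within 5 SD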
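Assay system: stable KCNQ1 CHO-K1 line; medium: assay buffer, equal DMSO in all wells; timing: 90 min dye loading and 20 min compound exposure, both at room temperature; technique: kinetic FluxOR thallium fluorescence, 10-s 1-Hz baseline, 110-s post-stimulus read; read-out basis: B score of baseline-normalized fluorescence ratio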
KCNK9 inh: KCNK9 potassium channel inhibitors, primary screen, HEK293 cells, thallium flux. FluxOR thallium flux fluorescence; hits give low values. B-score at 10 µM. Potassium channel subfamily K member 9 (Homo sapiens), Q9NPC2. actives 1.2% (n = 310,000). AID 488922, 2010;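 active means ratio B-score over 3 SD below the library mean, with starting fluorescence within 5 SD of its mean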;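 further: negative B-score means less thallium flux so channel inhibition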
KCNQ1 block: inhibitors of human KCNQ1 channel, primary screen, cell-based, thallium flux, high-throughput; Potassium voltage-gated channel subfamily KQT member 1 (Homo sapiens), P51787; B-score at 10 µM; actives 1.3% (n = 310,000); CHO-K1 KCNQ1, FluxOR thallium flux fluorescence; hits give high values;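 active means compounds whose thallium flux B-score, printed positive for inhibition, exceeds three library SD while starting fluorescence stays within three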;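 further: channel opened by potassium depolarization with thallium stimulus after 20 min compound exposure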
KCNQ1 inh valid: KCNQ1 potassium channel inhibitors, confirmation, cell-based, Tl flux, duplicate | shares compounds with KCNQ1 block | KCNQ1 cell line, FluxOR thallium flux fluorescence | inhibition, % at 10 µM | actives 93% (n = 1,600) | AID 588353, 2011;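 active means primary screen active, with duplicate mean exceeding buffer control mean plus 3 SD of buffer wells, cut at about 28% in these data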;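 further: 0% = buffer control ratio and 100% = XE991 inhibitor control ratio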
CHO Tl flux: thallium flux effects in parental CHO cells, counter-screen for KCNQ1 inhibitor project, cell-based, Tl flux. parental CHO-K1, FluxOR thallium flux fluorescence ratio; hits give low values; zero means no signal rise above baseline. shares compounds with KCNQ1 block. actives 21% (n = 1,600). fluorescence ratio (Tl flux) at 10 µM;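 active means mean of duplicate thallium-flux fluorescence ratios in parental host cells more than 5 SD below the buffer control mean, cut at about 0.38 in these data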;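 further: ratio is peak minus minimum fluorescence divided by baseline fluorescence; actives read low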
KCNQ1 APC inh: KCNQ1 channel inhibitors, confirmation, orthogonal assay, cell-based, automated electrophysiology. shares compounds with KCNQ1 block. KCNQ1-CHO cells, automated patch clamp current. calls only at 10 µM. actives 20% (n = 490);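 active means KCNQ1 current drop exceeding 3 SD of negative control wells, seen in both duplicate runs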;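 further: steady state current during a 2 s step from -80 to +40 mV; negative values mean current inhibition and positive values mean potentiation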
KCNQ2 inh: KCNQ2 channel inhibition, selectivity assay for KCNQ1 inhibitor project, cell-based | shares compounds with KCNQ1 block | inhibition, % at 10 µM | AID 651746, 2012 | actives 71% (n = 1,600) | KCNQ2 cells, FluxOR thallium flux fluorescence;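 active means mean percent inhibition of the KCNQ2 thallium signal more than 5 SD above the buffer-only control wells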;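 further: KCNQ2 expressed in CHO cells; 0% = buffer control wells and 100% = XE-991 inhibitor control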
KCNQ1-KCNE1 inh: KCNQ1/KCNE1 channel inhibition, selectivity assay for KCNQ1 inhibitor project, CHO-K1 cells, thallium flux, FluxOR. shares compounds with KCNQ1 block. FluxOR thallium flux fluorescence. inhibition, % at 10 µM. actives 77% (n = 1,600);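 active means mean percent inhibition of duplicate wells above the buffer-only control mean plus 3 SD of those controls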;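 further: 0% = buffer only wells and 100% = XE-991 inhibitor control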
* marks the source's active call; other numbers are inactive results; i = inactive; . = not tested or not shown; + = active, no number.

SMILES	hERG protect	Kir21 inh	KCNK3 block	KCNQ1 act	KCNK9 inh	KCNQ1 block	KCNQ1 inh valid	CHO Tl flux	KCNQ2 inh	KCNQ1-KCNE1 inh	others
CC(C)Cn1c(N)c(C(=O)COC(=O)c2cc(-c3ccccc3)nc3ccccc23)c(=O)n(C)c1=O	-10	0.01	i	i	i	7*	106*	0.44	120%*	156%*	KCNQ1 APC inh=i
Cc1cc(C)c(N2CCN(S(=O)(=O)N3CCCCCC3)CC2)c(C)c1	-13	-0.51	i	i	i	7*	126*	0.44	115%*	118%*
CCN(CC)CCN(C(=O)c1ccc2ncsc2c1)c1nc2cc3c(cc2s1)OCO3	-12	-1.9	i	i	i	10*	92*	0.42	89%*	120%*	KCNQ1 APC inh=+
Cc1ccc(CNC(=O)C2CC(=O)N(C3CCCC3)C2)cc1 (centres undefined)	.	.	i	.	.	.	.	.	.	.
O=C(Nc1ccccc1)Nc1cccc(Cl)c1	-13	-0.77	i	i	i	13*	86*	0.51	72%*	i
Nc1nnc(CCS(=O)(=O)c2ccc(Br)cc2)s1	-20	-1.1	i	i	i	i	.	.	.	.
CCN(CC(=O)Nc1c(F)cccc1F)C(=O)CSc1ccc(F)cc1	-7	1.7	i	i	i	i	.	.	.	.
CSc1cccc(CN2CCCC(CO)(Cc3cccc(Cl)c3)C2)c1 (centres undefined)	-18	-1.2	i	i	i	7*	56*	0.41	101%*	86%*
Cc1ccc2c(c1)N(C(=O)CCC(=O)N1CCN(c3ccccn3)CC1)CC(C)O2 (centres undefined)	-11	-0.05	i	i	i	i	.	.	.	.
O=C(NCCC(=O)N1CCN(c2ccccn2)CC1)c1ccc(Cl)cc1	.	.	i	.	.	.	.	.	.	.
O=C(c1ccc(Cl)nc1)c1cccs1	-5	-0.08	.	i	i	i	.	.	.	.
Nc1nc(=S)c2ncn(C3OC(CO)CC3O)c2[nH]1 (centres undefined)	.	.	i	.	.	.	.	.	.	.
O=S(=O)(NCCC1=CCCCC1)c1ccc(Br)cc1	-14	-0.51	i	i	i	7*	99*	0.45	106%*	150%*	KCNQ1 APC inh=+
Cc1cc2nc3c(=O)[nH]c(=S)[nH]c3nc2cc1NC(=O)C(F)(F)F	-20	-8.6	i	i	-7.2*	11*	66*	0.33*	i	151%*
O=C(CCCc1c[nH]c2ccccc12)NCC1COc2ccccc2O1 (centres undefined)	-9	0	i	i	i	10*	62*	0.44	74%*	78%*
O=C(NCCN1C(=O)S/C(=C\c2ccc(Cl)c([N+](=O)[O-])c2)C1=O)C1=COCCO1	-13	-2.4	i	i	i	i	.	.	.	.
CC1(C)CC(=O)C2=C(C1)N1C(=C(C#N)C2c2ccc(Cl)cc2)N=C(N)c2ccccc21 (centres undefined)	-11	-0.04	i	i	i	8*	74*	0.41	77%*	70%*
COc1ccc(-c2cc(=NC(CC(C)C)C(=O)O)c3cc(C)ccc3o2)cc1 (centres undefined)	-16	-0.3	i	i	i	9*	70*	0.45	i	54%*
Cc1ccc(CN2C3=NCCCN3c3ccccc32)cc1	.	.	i	.	.	.	.	.	.	.
CCc1cccc(C)c1NC(=O)CSc1n[nH]c(N)n1	.	.	i	.	.	.	.	.	.	.
Fc1cccc(NC(=S)NCCc2ccccc2)c1	-9	-0.33	i	i	i	7*	52*	0.56	62%*	i
Cc1ccccc1CNS(=O)(=O)c1c(C(=O)N2CCCC2)c(C)n(C)c1C	-4	0.37	i	i	i	i	.	.	.	.
NS(=O)(=O)c1cccc(Nc2nc3ccccc3nc2NS(=O)(=O)c2ccc(Cl)cc2)c1	.	.	i	.	.	.	.	.	.	.
COc1ccc(CCn2c(C)nc3c(c(=O)c4ccccc4n3C)c2=O)cc1	-3	-1.2	i	i	i	i	.	.	.	.
Cc1cccc(NC(=O)c2cc([N+](=O)[O-])ccc2NC2CCCCC2)c1	-3	-0.05	i	i	i	i	.	.	.	.
SMILES	hERG protect	Kir21 inh	KCNK3 block	KCNQ1 act	KCNK9 inh	KCNQ1 block	KCNQ1 inh valid	CHO Tl flux	KCNQ2 inh	KCNQ1-KCNE1 inh	others
CCOC(=O)c1cccc(Nc2nc(-c3cccnc3)nc3ccccc23)c1	-19	-0.02	i	i	i	7*	124*	0.39	122%*	+	KCNQ1 APC inh=i
COc1cc2ccccc2ccc1=NO	.	.	i	.	.	.	.	.	.	.
CCCCOCCCNc1ncnc2c1[nH]c1ccccc12	-31	-9.6*	i	i	i	9*	154*	0.36*	121%*	198%*
Cc1ccc(Cn2nnc3c(=O)[nH]c(C4CCN(C(=O)Cc5cccs5)CC4)nc32)cc1	-11	-0.09	i	i	i	7*	0	0.49	i	i
COc1ccccc1-c1c(C)nn2c(N3CCCCCC3)cc(C)nc12	-16	0	i	i	i	8*	0	0.49	85%*	i
CCCCOc1[nH]c2nc(-c3ccco3)n(Cc3ccco3)c(=N)c2c1C#N	-17	-3.3	i	i	-7.2*	14*	76*	0.5	78%*	81%*
CCCCCC(=O)NC(=S)NC1C2CC3CC(C2)CC1C3 (centres undefined)	-10	0.54	i	i	i	7*	66*	0.48	79%*	64%*
Cc1cccc(NC(=O)c2cc3n(n2)C(C(F)(F)F)CC(c2ccc4c(c2)OCO4)N3)c1 (centres undefined)	-12	3	i	i	i	8*	126*	0.4	104%*	94%*	KCNQ1 APC inh=i
